167 variants from the RNAGym collection of RNA variant scans (doi:10.1126/science.aae0568) can be followed below.

This sample holds only a part of the variants without activity.

Sequences and labels used below:
B1: tRNA (parent)
chain: GUUCCGUUGGCGUAAUGGUAACGCGUCUCCCUCCUAAGGAGAAGACUGCGGGUUCGAGUCCCGUACGGAACG

The variants in the data set derive from B1. Nature of the data set: yeast fitness relative to wild type (ratio to wild type); higher = fitter; tRNA-Arg(CCU), competitive growth, 37 C, YPD. The method in brief: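 For this measurement, the tRNA-Arg(CCU) gene was varied by chemical synthesis at a 3% per-site mutation rate across 69 sites, and each variant was placed at the native genomic locus in Saccharomyces cerevisiae. The pooled strains went through a 24-hour competition in YPD at 37°C in six parallel replicates, with amplicons from start and end populations read by 100-nucleotide paired-end sequencing. Darwinian fitness relative to wild type followed from the change in each genotype's frequency. Genotypes needed ≥ 100 starting reads, and estimates < 0.5 were set to 0.5.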
As to U3C C11U G18C C66U, the yeast fitness is 0.516.
Consider C4U U7A U8A A65U, for which the yeast fitness was ≤ 0.5.
For C11G A21G G38C G41C C55A A65C, the yeast fitness was found to be 0.525.
With U13C U16C U26A, the yeast fitness was 0.637.
As for U3A U7A C49A, the yeast fitness was 0.542.
For C4A C22U C27U, the yeast fitness was ≤ 0.5.
The same measure for A57G A70U: 0.937.
C33G U35C G39A: the yeast fitness is ≤ 0.5.
As for U2G U26A, the figure is 0.828; as for C5U C27U G56A, 0.704; as for C34G A37C G44C, ≤ 0.5.
The same measure for C24G C29G C49G: ≤ 0.5; for G50C C61U C62U A69U: ≤ 0.5.
With A20U G23A U28C C31U G39A G56A, the yeast fitness was ≤ 0.5.
The same measure for C4A U13C U32G: 0.571; for C4G U16C A70C: 0.709.
As for U19C A37G A65U, the figure is 0.58; as for A20G U32A C34G A43G G50C U64A, ≤ 0.5.
As for C4U C11G, the figure is 0.692; as for U16A C29G A42G C46G A65U, ≤ 0.5; as for C22A C33G A43C A69C, ≤ 0.5.
Regarding G10A C11U A15G C30U U47C C61G A69C, the yeast fitness was ≤ 0.5.
With C22A C24U U28A A37G, the yeast fitness was ≤ 0.5.
As to A14C U19C A43C G44C G48A U59A U64C C66U, the yeast fitness was ≤ 0.5.
As for G12A A42G A65C, the yeast fitness came to 0.6.
For A21U C55U C62G, the yeast fitness was ≤ 0.5.
Take U8C C27U G41C C61G: the yeast fitness came to 0.551.
A14G G23A C29G G68C: the yeast fitness is ≤ 0.5.
Regarding A20U G38C A65G C66U, the yeast fitness is ≤ 0.5.
As for C60G A65G, the figure is 0.755; as for A36C C61G A70C, 0.569.
Regarding G18A G51C A65U, the yeast fitness was ≤ 0.5.
The same measure for G23A G44C C61G: ≤ 0.5.
C22A C24G U53C: the yeast fitness is ≤ 0.5.
The same measure for A20G A40U A45C A65U: ≤ 0.5; for U7A A36U C55U A65U: 0.555; for C22U C29G C34G A42U U54C G56A: ≤ 0.5.
As for U3A C11U A20C U32A C62U G63A, the figure is ≤ 0.5.
As for C29U A36C, the figure is 0.531; as for G12C C31G, 0.818; as for U13C C31G U47G U53G C61U G68A, 0.591.
Regarding A15C C22U, the yeast fitness was 0.689.
A15U C24A: the yeast fitness worked out at 0.53.
The same measure for U7C U16A C24G G41C: ≤ 0.5.
As for A40U A57C, the figure is 0.744.
As for A15G U26G C30U A37C G39C C61G A69G, the figure is ≤ 0.5; as for U2A C29G U47G C49G U54G, ≤ 0.5.
Take C4G U8C A15G G23A C34G G67A: the yeast fitness is ≤ 0.5.
For G6C A20U C30G A65G A70U, the yeast fitness was 0.53.
The same measure for U2A U16A C66U A69G: ≤ 0.5.
As to A14G G58C, the yeast fitness worked out at 0.989.
The same measure for C4G U8C G25A A42U A70U: ≤ 0.5.
For A45U C49A G52C G56A, the yeast fitness is ≤ 0.5.
Take C11U U16C C33A U53C: the yeast fitness was ≤ 0.5.
The same measure for A21U C49A G50C: ≤ 0.5; for A21G U26A A65C: 0.527.
A14C A15U A40C G48A: the yeast fitness is ≤ 0.5.
Consider C30U C31U G41C, for which the yeast fitness came to 0.526.
The same measure for C22G C33A C49G: 0.592.
Regarding A15C G58A G68A A70C, the yeast fitness was ≤ 0.5.
As for A21U G38A, the figure is 0.682.
The same measure for G25C C46U: 1.06.
As for C30G C49A G56A C60G G68C, the figure is 0.541; as for C5U A37C G39C, ≤ 0.5; as for C4G G10C G12C A21C G48C A57G, 0.527.
U3C G6A G18C C30U C31U G48A C55G G67A: the yeast fitness is ≤ 0.5.
A36C G56C: the yeast fitness amounted to 0.793.
As for G9A C33A C46A G56C, the figure is ≤ 0.5.
The same measure for C31G C34U C55U G58A C61U: 0.586; for C4A A45U: 0.818; for C11G U47C: 0.687.
For A21C C30G C34G, the yeast fitness was 0.627.
The same measure for G6A G10A: 0.859; for U26G C33A A42U C55G: 0.556.
As to C33G A36C C66U, the yeast fitness stood at 0.502.
As for U7C A43C C55U, the figure is 0.543; as for G6C C24G, 0.686.
Turning to U32C C55U A69U, the yeast fitness is 0.55.
For the variant C22U U47C, the yeast fitness came out at 0.857.
The same measure for C11G G17C C29U G51A C62U A69C: ≤ 0.5.
As for G41C U59A C61A C66U G68C, the figure is ≤ 0.5; as for C4U U32A G58C, 0.592; as for G39A C55U, 0.873.
As for C27A U35C A42U C55A, the figure is ≤ 0.5; as for U8C C24G C27U C55A, ≤ 0.5.
With C29U A37G G39C C49U, the yeast fitness was ≤ 0.5.
Regarding C11U A20U C24U C33G U47A C49U, the yeast fitness amounted to 0.557.
The same measure for U16C C22G C46G C49U A69U: 0.55; for G23A C30U C55U G67C: ≤ 0.5.
The same measure for U3A G6A U16A C24G A37U C49U C62U: 0.61; for G12C G44A: 0.879.
As for U8G U35C, the figure is 0.767; as for U13G C30A A65U A69C, ≤ 0.5.
Turning to C11U A57G C61A, the yeast fitness was ≤ 0.5.
As for A20C C29G U35C, the figure is ≤ 0.5; as for A14C U54C, 0.702; as for A14G C31A, 0.752.
As for U16C A40U A65C, the figure is 0.626; as for G52A C66A, 0.649.
Turning to C4G A14G G44C U47A, the yeast fitness is ≤ 0.5.
As to C22G G67C, the yeast fitness is 0.97.
On to A20U C22G, for which the yeast fitness was 0.633.
The same measure for C29A C34G A57C: ≤ 0.5.
Turning to C11U U26A C31G A37U, the yeast fitness was ≤ 0.5.
The same measure for U3C A20G U64A A65G: ≤ 0.5; for A43U C62U G63A: 0.823; for C5U C33G C46A C66A: ≤ 0.5.
As for A14C G25A C66U, the figure is 0.541.
As for U19C G41C A65G, the figure is 0.663; as for C22G U26C C33U A37U A40C G63C, ≤ 0.5.
Regarding G10A U13A C24U A70C, the yeast fitness is ≤ 0.5.
The same measure for U3A C11G C31G C62A: ≤ 0.5; for A36G C66U: 0.949.
On to C11A A37G, for which the yeast fitness amounted to 0.566.
The same measure for U47C C62U: 0.944; for U8G A43C G52A: 0.847.
In the case of U8C C31G G48A U54C, the yeast fitness was ≤ 0.5.
The same measure for G10C C29A C46U C60G: ≤ 0.5; for G6C G17A C24A U32C A45C C60A: ≤ 0.5; for C5A G23A C24U: 0.561.
As for A37U G44A G67U A70G, the figure is ≤ 0.5; as for C34G A65U, 0.581; as for A21C A65G, 0.863.
The same measure for A15C U19A A70C: ≤ 0.5; for C22U A40U: 0.642.
Regarding G9C A14U A21C, the yeast fitness amounted to 0.61.
The same measure for C46G G50C G56A A57U: ≤ 0.5.
As for C34G A42G, the figure is 0.716.
As for A21G G23A C34G A36U A57C C66U, the figure is ≤ 0.5; as for C30U G39A, 0.897; as for U7G U8A A14G, 0.525.
For G9C A65G, the yeast fitness is 0.78.
As for G18C C24G C34U C49A, the yeast fitness is ≤ 0.5.
The same measure for A14U A37C G44A A70G: 0.551; for C31A U59C: 0.767.
Consider A42U A45C A70C, for which the yeast fitness worked out at 0.721.
As for A37C G41C A45G, the figure is ≤ 0.5; as for G38A A43G A69C, ≤ 0.5; as for C24U C31A A43C G58C U64G, ≤ 0.5.
As for A15C G23C G41A, the figure is ≤ 0.5.
As for C11U G38C C62G, the figure is 0.542; as for G51C G68C, 0.641; as for G44C C49G, 0.741.
C31G A40G A45C U53A A70U: the yeast fitness is ≤ 0.5.
As to C29A C30U U47C U64C, the yeast fitness was ≤ 0.5.
As for A15U C30U G52A A65U, the figure is ≤ 0.5; as for U7G A21C U26C G44C, ≤ 0.5.
On to U26C A37C A40C A57C U64G, for which the yeast fitness worked out at 0.614.
As to C34U C55A A70U, the yeast fitness is 0.619.
As for C4G G10U A14U C24U C33U G52A C66U, the yeast fitness is ≤ 0.5.
Take U8C A20U U28A C62U G67U: the yeast fitness was ≤ 0.5.
Consider C4U U7A U54G, for which the yeast fitness was ≤ 0.5.
Turning to A14G C24G C31U U47C C55A, the yeast fitness is ≤ 0.5.
The same measure for G10C A21G C30A G38C C46U: 0.681.
The same measure for C5U G9A U13A A36C G50C: ≤ 0.5; for C34G A40G G41U C46G A57U C61U: ≤ 0.5.
In the case of A37C G39C A65U, the yeast fitness was ≤ 0.5.
The same measure for C27G U28A C30G C31U G67A: 0.519; for U7C G10A C24G: ≤ 0.5; for U19C U32G: 0.655.
In the case of A37C C55G G68C, the yeast fitness came out at 0.556.
Take U35G G58A: the yeast fitness worked out at 0.675.
As for C11G U16A A70U, the figure is 0.553.
Consider C11A C24U C31U C61U G67A, for which the yeast fitness is ≤ 0.5.
As for C27A C30G, the yeast fitness was 0.634.
As to U64A A69G, the yeast fitness stood at 0.719.
As for U35C A42G C55A, the figure is ≤ 0.5.
